Sampled rows, rich in hits. Any-hit rate of the full collection: about 2.2%.
TRAIL sens C8 = caspase-8 TRAIL sensitization. NB7+C8 cells + TRAIL, ATPlite viability luminescence. inhibition (viability loss, TRAIL sensitization), % at 10 µM. 360,000 compounds, 1% hits. AID 624354;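 active means compounds causing at least 50% loss of cell viability in the single-dose screen, relative to plate controls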
STAT3 blocker = reduces IL-6 driven STAT3 reporter signal. U3A cells, IL-6 STAT3-luciferase reporter, luminescence; host cell line lacks STAT1. inhibition, % at 5.5 µM. 190,000 compounds, 0.89% hits. AID 862;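 active means inhibition above the mean inhibition across all screened compounds plus 3 SD, cut at about 44% in these data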
HSP90 inh = blocks HSP90-mediated luciferase refolding in reticulocyte lysate. 290,000 compounds, 0.91% hits. inhibition, % at 5.6 µM. Rabbit reticulocyte lysate, luciferase refolding luminescence, 3 h;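 active means inhibition above the screen-wide mean plus 3 SD, computed separately per campaign, cut at about 16% in these data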;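 further: inhibitors lower the luminescence because luciferase stays unfolded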
FLuc act counter = firefly luciferase counter-screen for stimulation assays | 200,000 tested, under 10 active | ATPlite luciferase biochemical, luminescence, 10 min; 0 = ATP-free wells, 1 = DMSO control | AID 1027 | P08659 | activation factor at 10 µM;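 active means luciferase activation factor, scaled between plate controls, of at least 2 with compound at 10 µM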
Target sequence (P08659 whole entry, looked up): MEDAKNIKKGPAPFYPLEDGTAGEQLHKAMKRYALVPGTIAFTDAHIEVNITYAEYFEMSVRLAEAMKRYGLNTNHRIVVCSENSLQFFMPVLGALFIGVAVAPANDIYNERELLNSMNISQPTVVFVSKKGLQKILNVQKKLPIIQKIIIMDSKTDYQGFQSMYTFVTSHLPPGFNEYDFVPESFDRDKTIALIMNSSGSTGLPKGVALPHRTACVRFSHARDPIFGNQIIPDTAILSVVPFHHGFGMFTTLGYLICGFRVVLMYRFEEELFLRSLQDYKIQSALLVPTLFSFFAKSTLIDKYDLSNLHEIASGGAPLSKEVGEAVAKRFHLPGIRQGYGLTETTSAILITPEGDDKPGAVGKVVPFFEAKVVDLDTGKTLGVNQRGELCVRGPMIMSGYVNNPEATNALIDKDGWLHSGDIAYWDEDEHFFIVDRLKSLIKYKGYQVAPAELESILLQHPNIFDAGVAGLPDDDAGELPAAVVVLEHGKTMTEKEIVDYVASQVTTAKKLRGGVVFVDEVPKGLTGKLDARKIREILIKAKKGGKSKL
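System: cell-free luciferase reagent; medium: PBS as buffer for the ATP substrate; doses: test compounds dosed from 2 mM stocks in 100% DMSO; incubation: 10 min, room temperature; measured by: luminescence from luciferase reaction; read-out: luciferase activation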
PPC-1+TRAIL kill = PPC-1 cancer cell killing with TRAIL present | PPC-1 cells + TRAIL, ATPLite viability luminescence | cell killing (% activity), % at 4 µM or 5 µM | 220,000 compounds, 0.41% hits | AID 1443;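 active means cell killing above 50% in the first pass at 4 µM, then a duplicate retest at 5 µM averaging 50% or more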
FLuc inhib CS = counter-screen for luciferase assay inhibitors: firefly luciferase inhibition | P08659 | ATPLite firefly luciferase biochemical luminescence, 10 min | inhibition, % at 10 µM | 200,000 compounds, 1.5% hits;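 active means inhibition above about 50% when tested at 10 µM, limit read from the data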
HSP90 inh confirm = confirmation of HSP90 inhibitors | AID 1846 | shares compounds with HSP90 inh | rabbit reticulocyte lysate, luciferase refolding luminescence, 3 h | inhibition, % at 5.9 µM | 2,300 compounds, 64% hits; in the data active means inhibition above about 18%
luciferase ctr = counter-screen for HSP90 inhibitors: inhibitors of firefly luciferase. shares compounds with HSP90 inh. purified native firefly luciferase, luminescence. 2,300 compounds, 48% hits. inhibition, % at 5.9 µM;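 active means inhibition above the mean inhibition of all tested sample wells plus 3 SD, cut at about 10% in these data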
Numbers stand for hits; 0 = inactive; - = no result given.

SMILES	TRAIL sens C8	STAT3 blocker	HSP90 inh	FLuc act counter	PPC-1+TRAIL kill	FLuc inhib CS	HSP90 inh confirm	luciferase ctr
COCCCn1c(N)c(C(=O)NCc2ccco2)c2nc3ccccc3nc21	-	-	20.6	-	0	-	0	0
COC(=O)C[C@]1(C(=O)OC)CN(C#N)N(c2ccc(Cl)cc2)C12c1ccccc1-c1ccccc12	91.3	0	32.2	0	0	0	58.7	0
CSc1nc(N)c(N=Nc2ccc([As](=O)(O)O)cc2)c(=O)[nH]1	0	-	21.2	-	0	-	22.4	0
CCOC(=O)[C@]12Cc3ccccc3[C@H]1N(CCC(=O)OC)C(=O)c1cc(OC)ccc12	0	-	-	-	-	-	-	-
Cc1nn(C2CCOC(C)(C)C2)c2c1C(c1ccc3c(c1)OCO3)SCC(=O)N2 (stereo not given)	0	0	0	0	0	0	-	-
OCC[n+]1c2ccccc2nc2ccc(N3CCOCC3)cc21	0	-	22.2	-	0	-	29.7	17.6
COC(=O)[C@@H]1N=C(c2ccc(OC)cc2)O[C@]12C(=O)N(C)c1cccc(Cl)c12	0	-	-	-	-	-	-	-
O=C(NCC1=C(c2ccc3ccccc3c2)C[C@@H]2CC[C@H]1N2Cc1ccco1)c1ccc([N+](=O)[O-])cc1	0	-	-	-	-	-	-	-
CC(C)(C)OC(=O)c1c(N)n(Cc2ccco2)c2nc3ccccc3nc12	0	0	28.6	0	0	0	0	0
O=c1[nH]c2c(c(=O)n1C1CCCCC1)CCC2	0	0	27.7	0	0	0	0	0
CCC(C)c1cnc(CC(C)C)c(=O)n1O (stereo not given)	0	-	-	-	-	-	-	-
Cc1cc(C)c(C)c(C(O)(C(=O)O)c2ccccc2)c1 (stereo not given)	0	-	-	-	-	-	-	-
CCCCCCOc1ccc(CN2CCN(C)CC2)cc1	0	0	18.6	0	0	0	38.9	24.8
COCCNC(=O)c1c(N)n(Cc2ccco2)c2nc3ccccc3nc12	0	0	0	0	0	0	-	-
CCc1ccc(CNCCc2c[nH]c3ccccc23)cc1	0	-	19.1	-	-	-	0	0
O=c1[nH]c(O)c(N=Nc2ccc3c(c2)OCCO3)c(=O)[nH]1	0	78.6	73.0	0	0	69.1	70.7	70.3
Cc1ccc(OP2(=O)Nc3cc(C)c(C)cc3S2)cc1 (stereo not given)	0	-	-	-	-	-	-	-
